Laboratory results published in ChEMBL document CHEMBL2010770, “Dimeric 3,5-bis(benzylidene)-4-piperidones: a novel cluster of tumour-selective cytotoxins possessing multidrug-resistant properties” (Eur J Med Chem, 2012).
Active and inactive are the calls of the source. The rule behind the calls is not given here.

Assays:
[1] = Cytotoxicity against human HGF cells after 48 hrs; format: cell-based
Summary of the method: (§1)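 Cells were exposed to a dose range for 48 h, following a literature method. CC50 was read from the dose–response curve.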

HL-60 [2] = assay: Selectivity index, ratio of CC50 for human normal cells to CC50 for human HL60 cells; format: functional
MOLT-4 = assay: Growth inhibition of human Molt4/C8 cells; format: functional, cell-based
[3] = target: T1, ATP-dependent translocase ABCB1 (Homo sapiens, UniProt P08183); assay: Inhibition of human MDR1-mediated multidrug resistant in mouse L5178Y cells at 40 uM treated 10 mins before rhodamine 123 challenge measured after 20 mins relative to control; format: cell-based
T1 sequence (P08183 whole entry): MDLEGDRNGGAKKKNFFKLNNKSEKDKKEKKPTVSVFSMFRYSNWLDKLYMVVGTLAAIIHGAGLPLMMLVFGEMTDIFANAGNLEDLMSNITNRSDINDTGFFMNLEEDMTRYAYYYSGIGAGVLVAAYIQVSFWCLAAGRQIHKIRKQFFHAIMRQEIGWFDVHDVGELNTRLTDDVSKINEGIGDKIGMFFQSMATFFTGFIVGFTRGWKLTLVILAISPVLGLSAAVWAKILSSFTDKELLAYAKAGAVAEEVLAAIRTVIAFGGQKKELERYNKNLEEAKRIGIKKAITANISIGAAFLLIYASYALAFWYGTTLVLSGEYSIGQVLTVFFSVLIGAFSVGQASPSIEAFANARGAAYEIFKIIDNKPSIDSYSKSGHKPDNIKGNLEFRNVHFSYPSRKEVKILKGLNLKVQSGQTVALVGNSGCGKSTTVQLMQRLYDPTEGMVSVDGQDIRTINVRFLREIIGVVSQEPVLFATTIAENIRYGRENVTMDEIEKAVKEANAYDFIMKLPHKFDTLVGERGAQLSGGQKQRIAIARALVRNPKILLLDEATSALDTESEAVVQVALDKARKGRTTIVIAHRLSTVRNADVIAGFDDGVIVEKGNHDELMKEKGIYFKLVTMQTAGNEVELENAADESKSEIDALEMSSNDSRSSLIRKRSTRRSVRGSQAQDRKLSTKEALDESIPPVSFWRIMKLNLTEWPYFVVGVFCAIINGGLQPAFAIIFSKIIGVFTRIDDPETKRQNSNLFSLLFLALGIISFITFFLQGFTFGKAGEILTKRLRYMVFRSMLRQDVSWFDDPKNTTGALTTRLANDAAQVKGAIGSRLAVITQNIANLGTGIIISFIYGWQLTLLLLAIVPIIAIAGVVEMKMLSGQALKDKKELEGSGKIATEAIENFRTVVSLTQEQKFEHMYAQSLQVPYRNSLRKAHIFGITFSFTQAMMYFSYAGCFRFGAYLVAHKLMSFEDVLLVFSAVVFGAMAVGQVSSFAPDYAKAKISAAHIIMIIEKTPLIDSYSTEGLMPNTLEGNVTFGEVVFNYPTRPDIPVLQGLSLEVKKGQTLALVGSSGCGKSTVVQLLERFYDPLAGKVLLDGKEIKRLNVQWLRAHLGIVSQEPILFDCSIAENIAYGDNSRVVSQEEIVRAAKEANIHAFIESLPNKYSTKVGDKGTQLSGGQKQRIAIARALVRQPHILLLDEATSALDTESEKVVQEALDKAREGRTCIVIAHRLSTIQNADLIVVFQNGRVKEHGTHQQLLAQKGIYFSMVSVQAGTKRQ
Summary of the method: (§2)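 Compounds in DMSO were added at room temperature to mdr1-transfected and parental L5178Y cells. After 10 min, rhodamine 123 was added, followed by 20 min at 37 °C. Cellular rhodamine fluorescence was measured and expressed as fluorescence activity ratio (FAR); FAR >1 indicates MDR reversal.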

HSC-2 [4] = assay: Selectivity index, ratio of CC50 for human normal cells to CC50 for human HSC2 cells; format: functional
HL-60 [5] = assay: Cytotoxicity against human HL60 cells after 48 hrs; format: functional; settings: HL-60, 48 h
Summary of the method: (§3)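 Human HSC-2, HSC-3, HSC-4 squamous carcinoma and HL-60 promyelocytic leukaemia cells incubated with compound for 48 h. CC50, the concentration killing 50% of cells, read from a dose–response curve.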

L1210 = assay: Growth inhibition of mouse L1210 cells; format: functional, cell-based
HSC-3 [6] = assay: Cytotoxicity against human HSC3 cells after 48 hrs; format: functional; settings: HSC-3, 48 h; summary of the method: as §3
HSC-3 [7] = assay: Selectivity index, ratio of CC50 for human normal cells to CC50 for human HSC3 cells; format: functional
HSC-4 [8] = assay: Cytotoxicity against human HSC4 cells after 48 hrs; format: functional; settings: HSC-4, 48 h; summary of the method: as §3
HSC-4 [9] = assay: Selectivity index, ratio of CC50 for human normal cells to CC50 for human HSC4 cells; format: functional
CCRF-CEM = assay: Growth inhibition of human CEM cells; format: functional, cell-based
[10] = target: T1, ATP-dependent translocase ABCB1; assay: Inhibition of human MDR1-mediated multidrug resistant in mouse L5178Y cells at 4 uM treated 10 mins before rhodamine 123 challenge measured after 20 mins relative to control; format: cell-based; summary of the method: as §2
HSC-2 [11] = assay: Cytotoxicity against human HSC2 cells after 48 hrs; format: functional; settings: HSC-2, 48 h; summary of the method: as §3
[12] = Cytotoxicity against human HPLF cells after 48 hrs; format: cell-based; summary of the method: as §1
HCT-15 = assay: Cytotoxicity against human HCT15 cells; format: functional, cell-based
Summary of the method: (§4)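 Human colon cancer and leukaemia line panel. Compounds tested from 10^-4 to 10^-8 M, and IC50 values determined.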

SW-620 = assay: Cytotoxicity against human SW620 cells; format: functional, cell-based; summary of the method: as §4
HCT-116 = assay: Cytotoxicity against human HCT116 cells; format: functional, cell-based; summary of the method: as §4
HT-29 = assay: Cytotoxicity against human HT-29 cells; format: functional, cell-based; summary of the method: as §4
KM12 = assay: Cytotoxicity against human KM12 cells; format: functional, cell-based; summary of the method: as §4
RPMI-8226 = assay: Cytotoxicity against human RPMI8226 cells; format: functional, cell-based; summary of the method: as §4
K562 = assay: Cytotoxicity against human K562 cells; format: functional, cell-based; summary of the method: as §4
HL-60(TB) = assay: Cytotoxicity against human HL-60(TB) cells; format: functional, cell-based; summary of the method: as §4
COLO 205 = assay: Cytotoxicity against human COLO205 cells; format: functional, cell-based; summary of the method: as §4
HCC 2998 = assay: Cytotoxicity against human HCC2998 cells; format: functional, cell-based; summary of the method: as §4
HSC-3 [13] = assay: Ratio of melphalan CC50 to compound CC50 for human HSC3 cells; format: functional
HSC-4 [14] = assay: Ratio of melphalan CC50 to compound CC50 for human HSC4 cells; format: functional
HSC-2 [15] = assay: Ratio of melphalan CC50 to compound CC50 for human HSC2 cells; format: functional

| SMILES | CC50 at 48 h [1] [µM] | Ratio (HL-60 [2]) | growth inhibition (GI) (MOLT-4) | Ratio [3] | Ratio (HSC-2 [4]) | CC50 (HL-60 [5]) [µM] | growth inhibition (GI) (L1210) | CC50 (HSC-3 [6]) [µM] | Ratio (HSC-3 [7]) | CC50 (HSC-4 [8]) [µM] | Ratio (HSC-4 [9]) | growth inhibition (GI) (CCRF-CEM) | Ratio [10] | CC50 (HSC-2 [11]) [µM] | CC50 at 48 h [12] [µM] | IC50 (HCT-15) [µM] | IC50 (SW-620) [µM] | IC50 (HCT-116) [µM] | IC50 (HT-29) [µM] | IC50 (HL-60(TB)) [µM] | also measured |
| --- | --- | --- | --- | --- | --- | --- | --- | --- | --- | --- | --- | --- | --- | --- | --- | --- | --- | --- | --- | --- | --- |
| O=C1/C(=C/c2ccccc2)CN(C(=O)CCCCCCC(=O)N2C/C(=C\c3ccccc3)C(=O)/C(=C/c3ccccc3)C2)C/C1=C\c1ccccc1 | 13 | 8 | Active | 55.7 | 61.2 | 1.3 | Active | 0.21 | 49.5 | 0.62 | 16.8 | Active | 49.2 | 0.17 | 17 |  |  |  |  |  |  |
| O=C1/C(=C/c2ccccc2)CN(C(=O)CCC(=O)N2C/C(=C\c3ccccc3)C(=O)/C(=C/c3ccccc3)C2)C/C1=C\c1ccccc1 | 10 | 22.4 | Active | 60 | 92.6 | 0.41 | Active | 0.23 | 39.9 | 0.24 | 38.2 | Active | 35 | 0.099 | 16 | 0.38 | 0.26 | 0.14 | 0.24 | 0.27 | IC50 (KM12): 0.3 µM; IC50 (RPMI-8226): 0.06 µM; IC50 (K562): 0.22 µM; IC50 (COLO 205): 0.39 µM; IC50 (HCC 2998): 0.23 µM |
| O=C1/C(=C/c2ccccc2)CN(C(=O)/C=C/C(=O)N2C/C(=C\c3ccccc3)C(=O)/C(=C/c3ccccc3)C2)C/C1=C\c1ccccc1 | 17 | 12.4 | Active | 52.9 | 191 | 1.2 | Active | 0.62 | 24 | 0.58 | 25.7 | Active | 37.2 | 0.078 | 22 | 0.83 | 0.22 | 0.13 | 0.25 | 0.45 | IC50 (KM12): 0.21 µM; IC50 (RPMI-8226): 0.05 µM; IC50 (K562): 0.32 µM; IC50 (COLO 205): 0.56 µM; IC50 (HCC 2998): 0.22 µM |
| O=C1/C(=C/c2ccccc2)CN(C(=O)c2ccccc2C(=O)N2C/C(=C\c3ccccc3)C(=O)/C(=C/c3ccccc3)C2)C/C1=C\c1ccccc1 | 5.7 | 44.7 | Active | 51.5 | 189 | 0.11 | Active | 0.076 | 64.7 | 0.082 | 60 | Active | 46.5 | 0.026 | 8.5 | 0.35 | 0.3 | 0.03 | 0.17 | 0.21 | Ratio (HSC-3 [13]): 329; Ratio (HSC-4 [14]): 390; IC50 (KM12): 0.21 µM; IC50 (RPMI-8226): 0.06 µM; IC50 (K562): 0.21 µM; Ratio (HSC-2 [15]): 335; IC50 (COLO 205): 0.21 µM; IC50 (HCC 2998): 0.2 µM |
| O=C1/C(=C/c2ccccc2)CN(C(=O)/C=C/C=C/C(=O)N2C/C(=C\c3ccccc3)C(=O)/C(=C/c3ccccc3)C2)C/C1=C\c1ccccc1 | 39 | 4.73 | Active | 44.3 | 13.5 | 7.4 | Active | 8.5 | 4.12 | 6.4 | 5.47 | Active | 48.6 | 2.6 | 47 |  |  |  |  |  |  |
| O=C1/C(=C/c2ccccc2)CN(C(=O)c2cccc(C(=O)N3C/C(=C\c4ccccc4)C(=O)/C(=C/c4ccccc4)C3)c2)C/C1=C\c1ccccc1 | 42 | 5.5 | Active | 61.3 | 11.3 | 6.6 | Active | 6.3 | 5.76 | 8 | 4.54 | Active | 38.9 | 3.2 | 46 | 1.7 | 0.36 | 0.2 | 0.55 | 2.04 | IC50 (KM12): 0.35 µM; IC50 (RPMI-8226): 0.73 µM; IC50 (K562): 1.55 µM; IC50 (COLO 205): 2.4 µM |
| O=c1[nH]cc(F)c(=O)[nH]1 [FLUOROURACIL] |  |  |  |  |  |  |  |  |  |  |  |  |  |  |  |  | 380 |  |  | > 2510 |  |
| O=C1/C(=C/c2ccccc2)CN(C(=O)C(=O)N2C/C(=C\c3ccccc3)C(=O)/C(=C/c3ccccc3)C2)C/C1=C\c1ccccc1 | 3.8 | 29.6 | Active | 41.1 | 38.4 | 0.11 | Active | 0.15 | 21.7 | 0.2 | 16.3 | Active | 19.3 | 0.085 | 5.3 | 0.3 | 0.07 | 0.03 | 0.17 | 0.2 | IC50 (KM12): 0.04 µM; IC50 (RPMI-8226): 0.25 µM; IC50 (K562): 0.2 µM; IC50 (COLO 205): 0.36 µM; IC50 (HCC 2998): 0.19 µM |
| N[C@@H](Cc1ccc(N(CCCl)CCCl)cc1)C(=O)O [MELPHALAN] |  | 150 |  |  | 24.1 | 1.4 |  | 25 | 8.4 | 32 | 6.56 |  |  | 8.7 |  |  |  |  |  |  |  |
| O=C1/C(=C/c2ccccc2)CN(C(=O)C#CC(=O)N2C/C(=C\c3ccccc3)C(=O)/C(=C/c3ccccc3)C2)C/C1=C\c1ccccc1 | 8.5 | 9.05 | Active | 45.7 | 41.4 | 0.87 | Active | 0.49 | 16.1 | 0.93 | 8.46 | Active | 42 | 0.19 | 13 | 0.39 | 0.2 | 0.12 | 0.2 | 0.25 | IC50 (KM12): 0.28 µM; IC50 (RPMI-8226): 0.08 µM; IC50 (K562): 0.3 µM; IC50 (COLO 205): 0.25 µM; IC50 (HCC 2998): 0.41 µM |
| O=C1/C(=C/c2ccccc2)CN(C(=O)CCCC(=O)N2C/C(=C\c3ccccc3)C(=O)/C(=C/c3ccccc3)C2)C/C1=C\c1ccccc1 | 2.9 | 6.33 | Active | 73.4 | 34.8 | 0.39 | Active | 0.17 | 14.5 | 0.19 | 13 | Active | 50.2 | 0.071 | 3.9 |  |  |  |  |  |  |
